Reference: ChEMBL document CHEMBL5053559, “Photoaffinity-Based Chemical Proteomics Reveals 7-Oxocallitrisic Acid Targets CPT1A to Trigger Lipogenesis Inhibition” (ACS Med Chem Lett, 2021)
Calls of active or inactive are those of the source. The calls are words filed in the database; no cut-off is given here.

How the values were obtained:
AML12 [1] = assay: Inhibition of oleic acid-induced lipid accumulation in mouse AML12 cells with Si-RNA-induced ECHS1 knockdown; type: functional, cell-based
AML12 [2] = assay: Inhibition of oleic acid-induced lipid accumulation in mouse AML12 cells with siRNA-induced CPT1A knockdown at 40 uM measured after 24 hrs by Oil red O staining based microscopic assay; type: functional, cell-based
Summary of the method: (§1)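 AML12 cells either transfected with siRNA against CPT1A or pretreated with 20 μM etomoxir, with negative-control comparison. Cells then loaded with oleic acid and exposed to compound at 40 μM for 24 h. Lipid read by Oil Red O staining with image quantification. Mean ± SEM, n = 3.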

AML12 [3] = assay: Cytotoxicity against mouse AML12 cells assessed as cell viability at 40 uM measured after 24 hrs by MTT assay; type: cell-based; details: aml12, 24 h
AML12 [4] = assay: Inhibition of oleic acid-induced lipid accumulation in mouse AML12 cells at 20 uM preincubated with oleic acid for 24 hrs followed by addition of compounds and measured after 24 hrs by Oil red O staining based microscopic assay; type: functional, cell-based
Summary of the method: (§2)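 Normal mouse liver AML12 cells loaded with 0.15 mM oleic acid in BSA to induce lipid droplets, then given compound for 24 h. DMSO vehicle as control. Stained with Oil Red O and quantified by image analysis. Mean ± SEM, n = 3.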

AML12 [5] = assay: Inhibition of oleic acid-induced lipid accumulation in mouse AML12 cells with Si-RNA-induced ACSL1 knockdown; type: functional, cell-based
AML12 [6] = assay: Inhibition of oleic acid-induced lipid accumulation in mouse AML12 cells with Si-RNA-induced FADS3 knockdown; type: functional, cell-based
AML12 [7] = assay: Activation of CPT1A in mouse AML12 cells assessed as inhibition of oleic acid-induced lipid accumulation using L-carnitine and palmitoyl CoA as substrates at 20 uM measured after 48 hrs by […] reagent based assay relative to control; type: cell-based; details: filed as activator
Summary of the method: (§3)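 Lysates of AML12 cells grown in medium with 0.15 mM oleic acid. Cells pretreated 6 h with ETO or with DMSO, then exposed to compound for 24 h (legend says 48 h). Lysis by sonication in 0.5 M Tris, 0.15 M KCl and protease inhibitors. Protein measured by Bradford. Activity expressed as nmol CoA-SH released per min per mg protein. Mean ± SEM, n = 3.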

AML12 [8] = assay: Inhibition of oleic acid-induced lipid accumulation in mouse AML12 cells assessed as increased expression of CPT1A preincubated with ETO at 40 uM measured after 24 hrs by Oil red O staining based microscopic assay; type: functional, cell-based; summary of the method: as §1
AML12 [9] = assay: Activation of CPT1A in mouse AML12 cells assessed as inhibition of oleic acid-induced lipid accumulation using L-carnitine and palmitoyl CoA as substrates at 40 uM measured after 48 hrs by […] reagent based enzymatic assay relative to control; type: cell-based; details: filed as activator; summary of the method: as §3
AML12 [10] = assay: Cytotoxicity against mouse AML12 cells assessed as cell viability at 10 uM measured after 24 hrs by MTT assay; type: cell-based; details: aml12, 24 h
AML12 [11] = assay: Activation of CPT1A in mouse AML12 cells assessed as inhibition of oleic acid-induced lipid accumulation using L-carnitine and palmitoyl CoA as substrates pretreated with ETO for 6 hrs followed by addition of compound at 40 uM measured after 48 hrs by […] reagent based enzymatic assay; type: cell-based; summary of the method: as §3
AML12 [12] = assay: Cytotoxicity against mouse AML12 cells assessed as cell viability at 5 uM measured after 24 hrs by MTT assay; type: cell-based; details: aml12, 24 h
AML12 [13] = assay: Inhibition of oleic acid-induced lipid accumulation in mouse AML12 cells at 40 uM preincubated with oleic acid for 24 hrs followed by addition of compounds and measured after 24 hrs by Oil red O staining based microscopic assay; type: functional, cell-based; summary of the method: as §2
AML12 [14] = assay: Cytotoxicity against mouse AML12 cells assessed as cell viability at 20 uM measured after 24 hrs by MTT assay; type: cell-based; details: aml12, 24 h
AML12 [15] = assay: Activation of CPT1A in mouse AML12 cells assessed as inhibition of oleic acid-induced lipid accumulation using L-carnitine and palmitoyl CoA as substrates pretreated with ETO for 6 hrs followed by addition of compound at 20 uM measured after 48 hrs by […] reagent based enzymatic assay; type: cell-based; summary of the method: as §3

## CC(C)c1ccc2c(c1)C(=O)C[C@H]1[C@](C)(C(=O)O)CCC[C@]21C
AML12 [1]
  inhibition: Active
AML12 [2]
  inhibition: inactive
AML12 [3]
  Activity: Non-Toxic
AML12 [4]
  inhibition: Active
AML12 [5]
  inhibition: Active
AML12 [6]
  inhibition: Active
AML12 [7]
  fold change (FC): 1.5
AML12 [8]
  inhibition: inactive
AML12 [9]
  fold change (FC): 1.6
AML12 [10]
  Activity: Non-Toxic
AML12 [11]
  Activity: inactive
AML12 [12]
  Activity: Non-Toxic
AML12 [13]
  inhibition: Active
AML12 [14]
  Activity: Non-Toxic
AML12 [15]
  Activity: inactive
